Test results published in ChEMBL document CHEMBL1140782, “Nitrogen-appended N-alkylsulfonamides as inhibitors of gamma-secretase” (Bioorg Med Chem Lett, 2008).

Molecular target: Gamma-secretase
Assay: Inhibition of human gamma secretase in H4 cells assessed as reduction of amyloid beta-40 levels
Format: cell-based
Settings: not given
In short: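 Cells were plated in 96 wells and allowed to attach. Medium was then replaced with Ultraculture containing compound at a final 1% DMSO, and cells were incubated overnight. Aβ40 in the conditioned medium was measured by sandwich ELISA, using a C-terminal Aβ40-specific monoclonal capture antibody and an HRP-labelled N-terminal Aβ monoclonal antibody for detection.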

Compound	IC50
C=C(Cl)CN(c1cc(Cl)ccc1CO)S(=O)(=O)c1ccc(C)cc1	850 nM
CCC[C@@H](C)N(c1cc(Cl)ccc1CO)S(=O)(=O)c1ccc(Cl)cc1	5 nM
C[C@H](CCCn1nnc(N(C)C)n1)N(c1cc(Cl)ccc1CO)S(=O)(=O)c1ccc(Cl)cc1	5.6 nM
C[C@H](CCCN(C)S(C)(=O)=O)N(c1cc(Cl)ccc1CO)S(=O)(=O)c1ccc(Cl)cc1	0.32 nM
Cc1nnnn1CCC[C@@H](C)N(c1cc(Cl)ccc1CO)S(=O)(=O)c1ccc(Cl)cc1	0.75 nM
C[C@H](CCCn1nnnc1N(C)C)N(c1cc(Cl)ccc1CO)S(=O)(=O)c1ccc(Cl)cc1	0.53 nM
C[C@H](CCCn1cnnn1)N(c1cc(Cl)ccc1CO)S(=O)(=O)c1ccc(Cl)cc1	0.51 nM
CC(=O)NCCC[C@@H](C)N(c1cc(Cl)ccc1CO)S(=O)(=O)c1ccc(Cl)cc1	7.3 nM
C[C@H](CCCNC(=O)CO)N(c1cc(Cl)ccc1CO)S(=O)(=O)c1ccc(Cl)cc1	8.1 nM
COCC(=O)NCCC[C@@H](C)N(c1cc(Cl)ccc1CO)S(=O)(=O)c1ccc(Cl)cc1	6.9 nM
C[C@H](CCCn1cccn1)N(c1cc(Cl)ccc1CO)S(=O)(=O)c1ccc(Cl)cc1	18 nM
C[C@H](CCCn1nccn1)N(c1cc(Cl)ccc1CO)S(=O)(=O)c1ccc(Cl)cc1	12 nM
CC(C)C(=O)NCCC[C@@H](C)N(c1cc(Cl)ccc1CO)S(=O)(=O)c1ccc(Cl)cc1	14 nM
C[C@H](CCCNC1CCCO1)N(c1cc(Cl)ccc1CO)S(=O)(=O)c1ccc(Cl)cc1 (stereo partly specified)	29 nM
C[C@H](CCCN1CCCCC1)N(c1cc(Cl)ccc1CO)S(=O)(=O)c1ccc(Cl)cc1	50 nM
C[C@H](CCCn1ccnn1)N(c1cc(Cl)ccc1CO)S(=O)(=O)c1ccc(Cl)cc1	0.9 nM
C[C@H](CCCNC(=O)Cc1ccccc1)N(c1cc(Cl)ccc1CO)S(=O)(=O)c1ccc(Cl)cc1	26 nM
C[C@H](CCCN1CCOCC1)N(c1cc(Cl)ccc1CO)S(=O)(=O)c1ccc(Cl)cc1	3.1 nM
C[C@H](CCCN1CCN(C)CC1)N(c1cc(Cl)ccc1CO)S(=O)(=O)c1ccc(Cl)cc1	29 nM
C[C@H](CCCNC(=O)[C@H](O)c1ccccc1)N(c1cc(Cl)ccc1CO)S(=O)(=O)c1ccc(Cl)cc1	1.6 nM

Compound	IC50
C[C@H](CCCNC(=O)[C@@H](O)c1ccccc1)N(c1cc(Cl)ccc1CO)S(=O)(=O)c1ccc(Cl)cc1	2.9 nM
C[C@H](CCCNC=O)N(c1cc(Cl)ccc1CO)S(=O)(=O)c1ccc(Cl)cc1	5.1 nM
C[C@H](CCCNC(=O)CCc1ccccc1)N(c1cc(Cl)ccc1CO)S(=O)(=O)c1ccc(Cl)cc1	72 nM
C[C@H](CCCN1CCCS1(=O)=O)N(c1cc(Cl)ccc1CO)S(=O)(=O)c1ccc(Cl)cc1	1.1 nM
C[C@H](CCCNS(=O)(=O)c1ccccc1)N(c1cc(Cl)ccc1CO)S(=O)(=O)c1ccc(Cl)cc1	7.4 nM
C[C@H](CCCN(C)C)N(c1cc(Cl)ccc1CO)S(=O)(=O)c1ccc(Cl)cc1	6.5 nM
C[C@H](CCCn1nnc(-c2ccccc2)n1)N(c1cc(Cl)ccc1CO)S(=O)(=O)c1ccc(Cl)cc1	61 nM
C[C@H](CCCNc1ccccc1)N(c1cc(Cl)ccc1CO)S(=O)(=O)c1ccc(Cl)cc1	36 nM
C[C@H](CCCN1CCc2ccccc2C1)N(c1cc(Cl)ccc1CO)S(=O)(=O)c1ccc(Cl)cc1	84 nM
C[C@H](CCCn1ccnc1)N(c1cc(Cl)ccc1CO)S(=O)(=O)c1ccc(Cl)cc1	11 nM
CCC(=O)NCCC[C@@H](C)N(c1cc(Cl)ccc1CO)S(=O)(=O)c1ccc(Cl)cc1	13 nM
C[C@H](CCCN)N(c1cc(Cl)ccc1CO)S(=O)(=O)c1ccc(Cl)cc1	288 nM
Cc1nnn(CCC[C@@H](C)N(c2cc(Cl)ccc2CO)S(=O)(=O)c2ccc(Cl)cc2)n1	6.1 nM
C[C@H](CCCn1nnnc1-c1ccccc1)N(c1cc(Cl)ccc1CO)S(=O)(=O)c1ccc(Cl)cc1	15 nM
CNCCC[C@@H](C)N(c1cc(Cl)ccc1CO)S(=O)(=O)c1ccc(Cl)cc1	262 nM
C[C@H](CCCNC(=O)c1ccccc1)N(c1cc(Cl)ccc1CO)S(=O)(=O)c1ccc(Cl)cc1	15 nM
C[C@H](CCCn1ncnn1)N(c1cc(Cl)ccc1CO)S(=O)(=O)c1ccc(Cl)cc1	1.2 nM
C[C@H](CCCn1cncn1)N(c1cc(Cl)ccc1CO)S(=O)(=O)c1ccc(Cl)cc1	4.8 nM
C[C@H](CCCNS(C)(=O)=O)N(c1cc(Cl)ccc1CO)S(=O)(=O)c1ccc(Cl)cc1	0.23 nM

Tested on: Plasma
Assay: Drug level in Tg2576 beta-APP-Swedish transgenic mouse plasma at 200 umol/kg, po
Format: ADME, organism-based
Settings: in vivo
In short: (§1)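 Tg2576 βAPP-Swedish transgenic mice received a single oral dose of 200 µmol/kg. At 3 h after dosing, brain Aβ was measured as percent reduction, and compound concentrations were measured in plasma and brain in nM, reported as mean ± deviation.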

Compound	concentration
C[C@H](CCCN(C)S(C)(=O)=O)N(c1cc(Cl)ccc1CO)S(=O)(=O)c1ccc(Cl)cc1	12.3 µM
C[C@H](CCCn1cnnn1)N(c1cc(Cl)ccc1CO)S(=O)(=O)c1ccc(Cl)cc1	5.47 µM

Tested on: Mus musculus
Assay: Reduction of amyloid beta levels in Tg2576 beta-APP-Swedish transgenic mouse at 500 umol/kg, po after 3 hrs
Format: functional
Set-up: scale not given: the % may be the effect or the level left
Settings: not given

Compound	Activity
CCC[C@@H](C)N(c1cc(Cl)ccc1CO)S(=O)(=O)c1ccc(Cl)cc1	25%

Tested on: Mus musculus
Assay: Reduction of amyloid beta levels in Tg2576 beta-APP-Swedish transgenic mouse at 200 umol/kg, po after 3 hrs
Format: functional
Set-up: scale not given: the % may be the effect or the level left
Settings: not given
In short: as §1

Compound	Activity
C[C@H](CCCN(C)S(C)(=O)=O)N(c1cc(Cl)ccc1CO)S(=O)(=O)c1ccc(Cl)cc1	27%
C[C@H](CCCn1cnnn1)N(c1cc(Cl)ccc1CO)S(=O)(=O)c1ccc(Cl)cc1	41%

Tested on: Brain
Assay: Drug level in Tg2576 beta-APP-Swedish transgenic mouse brain at 200 umol/kg, po
Format: ADME, organism-based
Settings: in vivo, read-out: Drug uptake
In short: as §1

Compound	concentration
C[C@H](CCCN(C)S(C)(=O)=O)N(c1cc(Cl)ccc1CO)S(=O)(=O)c1ccc(Cl)cc1	0.759 µM
C[C@H](CCCn1cnnn1)N(c1cc(Cl)ccc1CO)S(=O)(=O)c1ccc(Cl)cc1	1.16 µM
